ADAM17 inh: inhibitors of human ADAM17 | P78536 | recombinant ADAM17, EDANS/DABCYL FRET peptide cleavage | inhibition, % at 6.95 µM | 0.83% of 370,000 active | AID 720648;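 active means inhibition above the mean of compounds lying between control limits plus 3 SD, set per campaign, cut at about 8.5% in these data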;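 further: 0% = DMSO-only wells as the low control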
ADAM10 inh: ADAM10 inhibition, QFRET primary screen. inhibition, % at 7 µM. 0.62% of 370,000 active. O14672. recombinant ADAM10, EDANS/DABCYL FRET peptide cleavage, 3 h;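 active means inhibition above a per-campaign cutoff equal to the mean of compounds falling between control-based bounds plus 3 SD, cut at about 20% in these data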;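 further: 0% = DMSO wells while the 100% control is not disclosed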
Target sequence (O14672 214-748 limits assumed): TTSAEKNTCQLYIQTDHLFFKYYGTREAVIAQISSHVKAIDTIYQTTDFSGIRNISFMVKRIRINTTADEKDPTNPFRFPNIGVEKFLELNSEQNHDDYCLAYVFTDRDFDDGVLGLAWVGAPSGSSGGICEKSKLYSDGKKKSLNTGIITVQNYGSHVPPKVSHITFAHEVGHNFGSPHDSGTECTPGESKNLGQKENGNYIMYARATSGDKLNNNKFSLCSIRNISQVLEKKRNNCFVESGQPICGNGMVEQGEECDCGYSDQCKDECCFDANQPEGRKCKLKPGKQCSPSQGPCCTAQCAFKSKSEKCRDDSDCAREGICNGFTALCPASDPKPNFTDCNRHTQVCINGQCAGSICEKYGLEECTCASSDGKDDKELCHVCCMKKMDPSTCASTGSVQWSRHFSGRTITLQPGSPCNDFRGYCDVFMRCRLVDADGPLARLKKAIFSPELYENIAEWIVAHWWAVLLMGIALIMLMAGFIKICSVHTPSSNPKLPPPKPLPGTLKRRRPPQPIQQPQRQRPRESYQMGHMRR
Hep lipid drop: hepatic lipid droplet formation modulation | AML12 mouse hepatocytes, oleate lipid droplets, BODIPY imaging | inhibition, % at 6.5 µM | 0.4% of 240,000 active;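 active means lipid droplet intensity inhibited by at least 50%, with more than 500 cells counted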
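Technique: fluorescence imaging, 20x objective, two fields per well / Assay system: AML12 hepatocytes (mouse) / Measure: % inhibition of lipid droplet signal / Doses: 6.5 µM single-point dosing / Incubation: overnight exposure / Reagent: 100 µM oleic acid challenge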
MPTP block: inhibitors of mitochondrial permeability transition pore. isolated mouse mitochondria, Ca2+ swelling absorbance, 30 min. inhibition, % at 10 µM. 1.4% of 360,000 active. AID 602449;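 active means inhibition of 50% or more, scaled per plate between neutral and stimulator controls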;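 further: 0% = DMSO wells given calcium and 100% = 1 mM EGTA wells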
aDG glyco up: increases alpha dystroglycan glycosylation; 0.22% of 360,000 active; activation, % at 10 µM; Pro5-aDG cells, alpha-DG glycosylation AlphaScreen (IIH6); 0% Pro5, 100% B10-LARGE cell signal;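 active means activation of at least 8% versus controls, or a plate z-score of at least 8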;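 further: Pro5 are CHO cells carrying HIG-tagged alpha-DG that lacks glycosylation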
V-ATPase pHluor: regulators of yeast V-ATPase proton transport. 0.37% of 350,000 active. response, % at 10 µM. S. cerevisiae, pHLuorin cytosolic pH fluorescence; in the data active means response mostly above about 7.3%, no sharp cut-off; inactive means mostly below about 5.4%; further: actives read high
Rh123 counter: Rhodamine 123 counter-screen of mitochondrial pore hits; shares compounds with MPTP block; isolated mitochondria, membrane potential, Rhodamine 123 fluorescence; inhibition, % at 10 µM; 78% of 5,000 active; in the data active means inhibition above about 22%;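 further: 0% = DMSO vehicle and 100% = positive control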
MPTP abs DR: dose response confirmation of mitochondrial permeability transition pore inhibitors. isolated mitochondria swelling, absorbance. 58% of 780 active. shares compounds with MPTP block. IC50, µM; in the data active means IC50 below about 20 µM
MPTP cs DR: MPTP inhibitor counter-screen activity, dose response | shares compounds with MPTP block | isolated mitochondria counterscreen, fluorescence read-out | IC50, µM | 49% of 780 active; in the data active means IC50 below about 80 µM
Active calls of the source: *. A selection: hits, their analogues and other compounds. The true share with any hit is near 3.1%.

Screening FC(F)(F)c1cc(-c2ccccc2)nc(-n2cc(Cl)cn2)n1 returned ADAM17 inh -2, ADAM10 inh -3, Hep lipid drop 1, MPTP block 2, aDG glyco up 0 and V-ATPase pHluor -1.
`C[C@@H]1COc2cc(Br)ccc2S(=O)(=O)N1Cc1cn(Cc2ccccc2)nn1` gave ADAM17 inh 2 and ADAM10 inh 5.
CCCCOCCCNC(=O)C[C@@H]1C(=O)N(Cc2ccc(OC)cc2)C2=CCN(C(=O)OC(C)(C)C)C[C@]21C(=O)OCC was read as ADAM17 inh -4 and ADAM10 inh -2.
`COc1ccc(C(=O)c2sc(Nc3ccccc3)c(C(=O)Nc3ccc(OC)c(OC)c3)c2N)cc1` gave ADAM17 inh 4, ADAM10 inh 8, Hep lipid drop -37, MPTP block 0, aDG glyco up 0 and V-ATPase pHluor 0.
`COC(=O)[C@]12C=CCN1[C@H](c1ccc(Cl)cc1)c1c(c3ccccc3n1S(=O)(=O)c1ccc(C)cc1)C2` gave ADAM17 inh -16 and ADAM10 inh -51.
Screening C=CC[n+]1c(-c2ccc(OC)c(OC)c2)csc1NNC(=O)Nc1ccccc1 returned ADAM17 inh -2, ADAM10 inh 5, MPTP block 64*, aDG glyco up 1, V-ATPase pHluor -3 and Rh123 counter 31*.
`CN(Cc1ccccc1F)C(=O)C1CCCN(c2ncccn2)C1` (stereo unspecified) gave ADAM17 inh -10 and ADAM10 inh -28.
O=S(=O)(Nc1ccc(Cl)cc1NS(=O)(=O)c1ccccc1)c1ccccc1 was read as ADAM17 inh 4, ADAM10 inh 18, MPTP block 89*, aDG glyco up 0, V-ATPase pHluor 0 and Rh123 counter 65*.
COCCn1c(SCc2csc(-c3ccccc3)n2)nc2ccccc21 was read as ADAM17 inh 5, ADAM10 inh 8, Hep lipid drop -20, MPTP block 70*, aDG glyco up 0, V-ATPase pHluor 5 and Rh123 counter 41*.
Screening Cc1ccc2nc(N(CCCN(C)C)C(=O)CCc3ccccc3)sc2c1 returned ADAM17 inh 2, ADAM10 inh 2, Hep lipid drop 7, MPTP block 102*, aDG glyco up 3, V-ATPase pHluor 4, Rh123 counter -10, MPTP abs DR 3.7* and MPTP cs DR >80.
`CC(Oc1ccc(Cl)cc1Cl)C(=O)Nc1ccc2oc(-c3ccncc3)nc2c1` (stereo unspecified) gave ADAM17 inh -2, ADAM10 inh -30, Hep lipid drop 1, MPTP block 74*, aDG glyco up 0, V-ATPase pHluor -3 and Rh123 counter 83*.
O=C(NC1CCCCC1)c1cc2ccccc2cc1O was read as ADAM17 inh -4, ADAM10 inh -8, Hep lipid drop 19, MPTP block 115*, aDG glyco up 0, V-ATPase pHluor 0 and Rh123 counter 49*.
O=C(NCCNCCO)C1(C(F)(F)F)C/C(=C\Cc2ccccc2)CCCO1 (stereo unspecified) was read as ADAM17 inh 0, ADAM10 inh -1, MPTP block -1, aDG glyco up 0 and V-ATPase pHluor -3.
For Cc1cc(NC(=O)Nc2cccc(C(F)(F)F)c2)no1 the results were ADAM17 inh 4, ADAM10 inh 8, Hep lipid drop 16, MPTP block 76*, aDG glyco up 0, V-ATPase pHluor 3 and Rh123 counter 71*.
For O=C(CCC(=O)c1ccc(F)cc1)Nc1cccc(C(F)(F)F)c1 the results were ADAM17 inh 5, ADAM10 inh 14, Hep lipid drop 21, MPTP block 10, aDG glyco up 0 and V-ATPase pHluor 2.
Screening C(/C=C\c1ccco1)=NN1CCN(Cc2cccc3ccccc23)CC1 returned ADAM17 inh 3 and ADAM10 inh 6.
Cc1onc(C(=O)N2CCN(C(c3ccc(F)cc3)c3ccc(F)cc3)CC2)c1[N+](=O)[O-] was read as ADAM17 inh 3 and ADAM10 inh 10.

Screening results as filed in PubChem BioAssay.
